As a reminder, the MIC is the lowest concentration found to suppress growth.

Each structure is given as a SMILES string. Values after ≈ are worked out from the molar mass of the structure shown. A value given as a limit tells only on which side of the number the result lay.

This note sets out measurements from ChEMBL document CHEMBL2086245, “Micelles catalyzed chemo- and regio-selective one pot and one step synthesis of 2,3,5,6-tetrakis(alkyl and arylsulfanyl)-1,4-benzoquinones and 2,5-diaminosubstituted-1,4-benzoquinones "In-Water" and their biological evaluation as antibacterial and antifungal agents” (Eur J Med Chem, 2012).

Data set [1] deals with L929. As to the kind of experiment: Cytotoxicity against mouse L929 cells assessed as morphological changes at 0.39 to 1.56 ug/ml using Giemsa staining by phase contrast microscopy analysis. The format is cell-based. The method in brief: (§1)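 L929 fibroblasts in serum-free RPMI exposed to compound for 24 h. Wells fixed, Giemsa-stained 30 min at 37 °C, washed with PBS, air-dried. Morphology inspected by phase contrast microscopy against untreated control wells.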

Data set [2] has as its system Trichophyton mentagrophytes. As to the kind of experiment: Antifungal activity against Trichophyton mentagrophytes after 96 hrs by broth microdilution method. The format is functional. A digest of the protocol:
(§2)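 NCCLS broth microdilution in MOPS-buffered RPMI 1640, 96-well plates. Inoculum 1-5 × 10^3 cells/mL, moist chamber, 35 °C. Absorbance at 492 nm read at 48 h (C. albicans, C. parapsilosis), 72 h (C. neoformans, S. schenckii, A. fumigatus) or 96 h (T. mentagrophytes). MIC defined as 90% growth inhibition versus growth control.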
Background: In broth dilution the organism is exposed to a series of concentrations in liquid medium.

For data set [3], the system named is Cryptococcus neoformans. As to the kind of experiment: Antifungal activity against Cryptococcus neoformans after 72 hrs by broth microdilution method. It counts as functional. The method in brief: as §2
Data set [4] has as its system Staphylococcus aureus. As to the kind of experiment: Antibacterial activity against Staphylococcus aureus ATCC 25923 after 24 hrs by broth microdilution method. It counts as functional. To be noted: ATCC 25923, 24 h. The method in brief:
(§3)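 NCCLS broth microdilution in Mueller-Hinton broth, 96-well plates. Initial inoculum 1-5 × 10^3 cells/mL. Incubated in a moist chamber at 35 °C for 24 h, then absorbance read at 492 nm. MIC taken as the concentration giving 90% growth inhibition relative to the growth control.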

Data set [5] deals with Candida parapsilosis. As to the kind of experiment: Antifungal activity against Candida parapsilosis ATCC 22019 after 48 hrs by broth microdilution method. The format is functional. The settings on record: Lodderomyces parapsilosis, ATCC 22019, 48 h. A digest of the protocol: as §2
The test system of data set [6] is Escherichia coli. As to the kind of experiment: Antibacterial activity against Escherichia coli ATCC 9637 after 24 hrs by broth microdilution method. The format is functional. The settings on record: ATCC 9637, 24 h. A digest of the protocol:
as §3

Data set [7] concerns Aspergillus fumigatus. As to the kind of experiment: Antifungal activity against Aspergillus fumigatus after 72 hrs by broth microdilution method. The format is functional. The method in brief:
as §2

Data set [8] deals with Candida albicans. As to the kind of experiment: Antifungal activity against Candida albicans after 48 hrs by broth microdilution method. It counts as functional. The method in brief:
as §2

Data set [9] has as its system Sporothrix schenckii. As to the kind of experiment: Antifungal activity against Sporothrix schenckii after 72 hrs by broth microdilution method. The format is functional. A digest of the protocol:
as §2

For data set [10], the system named is L929. As to the kind of experiment: Cytotoxicity against mouse L929 cells assessed as morphological changes at 6.25 to 50 ug/ml using Giemsa staining by phase contrast microscopy analysis. The format is cell-based. The method in brief:
as §1

The nature of data set [11]: Cytotoxicity against mouse L929 cells assessed as cell viability at 6.25 to 50 ug/ml after 24 hrs by MTT assay. It counts as cell-based. The settings on record: read-out: Activity. On the technique in general: Tetrazolium dyes change colour on reduction, which living cells bring about.
Data set [12] deals with Pseudomonas aeruginosa. As to the kind of experiment: Antibacterial activity against Pseudomonas aeruginosa ATCC BAA-427 after 24 hrs by broth microdilution method. It counts as functional. To be noted: ATCC BAA-427, 24 h. The method in brief:
as §3

Data set [13] has as its system Klebsiella pneumoniae. As to the kind of experiment: Antibacterial activity against Klebsiella pneumoniae ATCC 27736 after 24 hrs by broth microdilution method. It counts as functional. The settings on record: ATCC 27736, 24 h. The method in brief:
as §3

`CN1CCN(C2=C(Cl)C(=O)C(N3CCN(C)CC3)=C(Cl)C2=O)CC1`: the Activity entry in data set [1] is “Non-toxic”; in data set [10], “Toxic”. Further, the MIC was found to be 0.78 µg/mL (≈ 2.09 µM) in data set [2]; 1.56 µg/mL (≈ 4.18 µM) in [3]; 6.25 µg/mL (≈ 16.7 µM) in [4]; 6.25 µg/mL (≈ 16.7 µM) in [5]; 6.25 µg/mL (≈ 16.7 µM) in [6]; 12.5 µg/mL (≈ 33.5 µM) in data set [7]. The minimum inhibitory concentration (MIC) in [8] was 6.25 µg/mL (≈ 16.7 µM); in data set [9], 1.56 µg/mL (≈ 4.18 µM); in data set [12], over 50 µg/mL; in data set [13], 6.25 µg/mL (≈ 16.7 µM). Moreover, the viability at 24 h in data set [11] is over 90%.
